Assay results of several laboratories.
Lines come from different studies, so protocols differ.
Medium: Caco-2

For `C[C@]12C[C@@H](O)[C@H]3[C@@H](CC[C@]4(O)C[C@@H](O)C[C@@H](O)[C@]34CO)[C@@]1(O)CC[C@@H]2c1cn(Cc2ccccc2)nn1`, the Papp A→B was 0.19 ×10⁻⁶ cm/s (1 h, pH 6.5).
The Papp A→B of `C/N=c1\nc(-c2ccccc2)n(-c2ccccc2)s1` is reported as 38.9 ×10⁻⁶ cm/s (20 µM, 95 min).
`COc1ccc2c(c1)[C@]13CCCC[C@@H]1[C@H](C2)N(C)CC3` has a Papp A→B of 34.9 ×10⁻⁶ cm/s (10 µM, pH 6.5).
With `CC[C@@]1(O)C(=O)OCc2c1cc1n(c2=O)Cc2cc3ccccc3nc2-1` the Papp A→B was 36 ×10⁻⁶ cm/s (100 µM, 105 min).
With `N=c1c2c(-c3ccccc3)c(-c3ccccc3)n(Cc3ccccc3)c2ncn1[C@H]1CC[C@H](O)CC1` the Papp A→B was 0.2 ×10⁻⁶ cm/s (3 µM, 2 h, pH 7.4).
The Papp A→B of `COc1cc2c(c(OC)c1OC)-c1ccc(OC)c(=O)cc1[C@@H](NC(C)=O)CC2` is reported as 0.2 ×10⁻⁶ cm/s.
`C[C@H]1O[C@@H](O[C@H]2[C@@H](O)C[C@H](O[C@H]3[C@@H](O)C[C@H](O[C@H]4CC[C@@]5(C)[C@H](CC[C@@H]6[C@@H]5C[C@@H](O)[C@]5(C)[C@@H](C7=CC(=O)OC7)CC[C@]65O)C4)O[C@@H]3C)O[C@@H]2C)C[C@H](O)[C@@H]1O` has a Papp A→B of 4.28 ×10⁻⁶ cm/s (10 µM, 1 h, pH 7.4).
For `O=C(CCCN1CCC2(CC1)C(=O)NCN2c1ccccc1)N(CC1CCCCC1)c1ccccc1`, the Papp B→A was 6.8 ×10⁻⁶ cm/s.
